Experimental data from ChEMBL document CHEMBL1131628 (J Med Chem, 1998).

What was measured:
Endothelin-1 receptor [1] = target: T1, Endothelin-1 receptor (Rattus norvegicus, UniProt P26684); experiment: Binding affinity for endothelin A receptor by measuring its ability to displace [125I]ET1 from prolactin secreting rat pituitary cells(MMQ); type: cell-based, Pituitary gland cell
T1 sequence (P26684 whole entry): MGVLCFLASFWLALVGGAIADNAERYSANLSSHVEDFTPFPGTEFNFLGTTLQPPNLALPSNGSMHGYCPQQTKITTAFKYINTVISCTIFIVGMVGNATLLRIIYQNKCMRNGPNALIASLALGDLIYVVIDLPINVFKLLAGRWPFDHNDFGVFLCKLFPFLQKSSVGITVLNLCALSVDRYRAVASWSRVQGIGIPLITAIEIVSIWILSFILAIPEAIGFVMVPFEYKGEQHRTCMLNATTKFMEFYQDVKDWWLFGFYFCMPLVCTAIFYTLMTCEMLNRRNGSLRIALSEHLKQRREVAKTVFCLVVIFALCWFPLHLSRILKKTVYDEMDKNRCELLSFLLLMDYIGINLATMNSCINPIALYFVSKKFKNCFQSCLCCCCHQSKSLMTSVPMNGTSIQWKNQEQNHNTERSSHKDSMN

[2] = target: T2, Endothelin receptor type B (Homo sapiens, UniProt P24530); experiment: Tested for binding affinity for human Endothelin B receptor by measuring its ability to displace [125I]ET-3 from chinese hamster ovary cells(CHO); type: cell-based
T2 sequence (P24530 whole entry): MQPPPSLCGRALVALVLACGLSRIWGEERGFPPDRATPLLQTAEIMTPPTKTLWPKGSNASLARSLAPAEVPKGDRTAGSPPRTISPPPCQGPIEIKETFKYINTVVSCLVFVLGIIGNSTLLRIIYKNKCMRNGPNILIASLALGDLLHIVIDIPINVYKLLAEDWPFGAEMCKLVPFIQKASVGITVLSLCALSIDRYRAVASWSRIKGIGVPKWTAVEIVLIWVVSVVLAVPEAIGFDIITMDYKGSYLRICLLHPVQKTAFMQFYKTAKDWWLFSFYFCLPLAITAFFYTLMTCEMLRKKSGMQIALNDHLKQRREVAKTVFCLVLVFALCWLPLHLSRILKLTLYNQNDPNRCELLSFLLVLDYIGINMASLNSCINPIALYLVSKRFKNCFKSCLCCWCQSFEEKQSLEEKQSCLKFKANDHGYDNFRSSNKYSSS

Endothelin-1 receptor [3] = target: T3, Endothelin-1 receptor (Homo sapiens, UniProt P25101); experiment: Tested for binding affinity for human Endothelin A receptor by measuring its ability to displace [125I]ET1 from chinese hamster ovary cells(CHO); type: cell-based
T3 sequence (P25101 whole entry): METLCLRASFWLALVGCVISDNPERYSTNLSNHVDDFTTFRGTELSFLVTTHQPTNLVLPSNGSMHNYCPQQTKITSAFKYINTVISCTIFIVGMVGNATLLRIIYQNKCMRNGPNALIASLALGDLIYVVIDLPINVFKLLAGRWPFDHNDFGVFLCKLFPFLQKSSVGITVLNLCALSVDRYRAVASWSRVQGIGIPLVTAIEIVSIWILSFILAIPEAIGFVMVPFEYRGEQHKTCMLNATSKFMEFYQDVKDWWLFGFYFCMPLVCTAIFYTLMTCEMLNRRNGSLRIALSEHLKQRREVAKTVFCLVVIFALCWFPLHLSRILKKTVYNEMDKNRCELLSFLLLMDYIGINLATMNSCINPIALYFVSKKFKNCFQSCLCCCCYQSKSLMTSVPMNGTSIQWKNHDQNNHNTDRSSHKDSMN

[4] = Pharmacokinetic profile AUC was evaluated in rats; type: ADME, organism-based; set-up: concentration or dose not given beside the values; conditions: rat, in vivo
Method in brief: (§1)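 Male Sprague-Dawley rats, n = 4 per group, 10 mg/kg iv (jugular slow bolus) or oral gavage, 10 mg/mL in ethanol–propylene glycol–D5W (20:30:50) with 1 equiv NaOH. Tail-vein plasma taken 0.1 (iv only) to 12 h, assayed by HPLC after extraction. AUC by trapezoidal rule extrapolated to infinity; T1/2 from terminal rate constant; F as oral/iv AUC.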

[5] = Bioavailability in rat; type: ADME, organism-based; conditions: in vivo; method in brief: as §1
[6] = Pharmacokinetic profile Cmax was evaluated in rats; type: ADME, organism-based; conditions: rat, in vivo; method in brief: as §1
[7] = Pharmacokinetic profile-half life was evaluated in rats upon intravenous administration; type: ADME, organism-based; conditions: rat, in vivo; method in brief: as §1
[8] = Pharmacokinetic profile-half life was evaluated in rats upon oral administration; type: ADME, organism-based; conditions: rat, in vivo; method in brief: as §1
[9] = target: T2, Endothelin receptor type B; experiment: Tested for binding affinity for human Endothelin B receptor by measuring its ability to displace [125I]-ET-3 from chinese hamster ovary cells(CHO); type: cell-based
Endothelin-1 receptor [10] = target: T3, Endothelin-1 receptor; experiment: Tested for binding affinity for human Endothelin A receptor by measuring its ability to displace [125I]-ET-1 from chinese hamster ovary cells(CHO); type: cell-based

## C=C(C)CCC[C@H]1[C@H](C(=O)O)[C@@H](c2ccc3c(c2)OCO3)CN1CC(=O)N(CCCC)CCCC
Endothelin-1 receptor [1]
  IC50: 5.2 nM

## CCCCN(CCCC)C(=O)CN1C[C@H](c2ccc3c(c2)OCO3)[C@@H](C(=O)O)[C@@H]1CCC1CCCO1 (stereo partly specified)
Endothelin-1 receptor [1]
  IC50: 12 nM

## CCCCN(CCCC)C(=O)CN1C[C@H](c2ccc3c(c2)OCO3)[C@@H](C(=O)O)[C@@H]1CCn1cccn1
[2]
  IC50: 42000 nM
Endothelin-1 receptor [1]
  IC50: 0.51 nM
Endothelin-1 receptor [3]
  IC50: 1.06 nM

## CCCCN(CCCC)C(=O)CN1C[C@H](c2ccc3c(c2)OCO3)[C@@H](C(=O)O)[C@@H]1CCCC(C)C
Endothelin-1 receptor [1]
  IC50: 2.5 nM

## CCCCN(CCCC)C(=O)CN1C[C@H](c2ccc3c(c2)OCO3)[C@@H](C(=O)O)[C@@H]1CCc1ncco1
Endothelin-1 receptor [1]
  IC50: 2.4 nM

## CCCCN(CCCC)C(=O)CN1C[C@H](c2ccc3c(c2)OCO3)[C@@H](C(=O)O)[C@@H]1CCN1C(=O)CCC1=O
Endothelin-1 receptor [1]
  IC50: 5 nM

## CCCCN(CCCC)C(=O)CN1C[C@H](c2ccc3c(c2)OCO3)[C@@H](C(=O)O)[C@@H]1CCCC1OCCO1
Endothelin-1 receptor [1]
  IC50: 7 nM

## CCCCN(CCCC)C(=O)CN1C[C@H](c2ccc3c(c2)OCO3)[C@@H](C(=O)O)[C@@H]1CCC=C1CC1
Endothelin-1 receptor [1]
  IC50: 0.64 nM

## CCCCN(CCCC)C(=O)CN1C[C@H](c2ccc3c(c2)OCO3)[C@@H](C(=O)O)[C@@H]1CCC(C)CC (stereo partly specified)
Endothelin-1 receptor [1]
  IC50: 16 nM

## C/C=C\C(C)(C)C[C@H]1[C@H](C(=O)O)[C@@H](c2ccc3c(c2)OCO3)CN1CC(=O)N(CCCC)CCCC
[4]
  AUC: 2620 ng·h/mL
[5]
  bioavailability: 32.2%
[6]
  Cmax: 1490 ng/mL
[7]
  half-life: 1.6 h
[8]
  half-life: 3.58 h
[2]
  IC50: 92700 nM
Endothelin-1 receptor [3]
  IC50: 1 nM

## CCCCN(CCCC)C(=O)CN1C[C@H](c2ccc3c(c2)OCO3)[C@@H](C(=O)O)[C@@H]1CCC1OCCO1
Endothelin-1 receptor [1]
  IC50: 2.3 nM

## CCCCN(CCCC)C(=O)CN1C[C@H](c2ccc3c(c2)OCO3)[C@@H](C(=O)O)[C@@H]1CC(C)(C)C=C(C)C
Endothelin-1 receptor [1]
  IC50: 2.7 nM

## CCCCN(CCCC)C(=O)CN1C[C@H](c2ccc3c(c2)OCO3)[C@@H](C(=O)O)[C@@H]1CCc1ccoc1
Endothelin-1 receptor [1]
  IC50: 2.2 nM

## C/C=C\CC[C@H]1[C@H](C(=O)O)[C@@H](c2ccc3c(c2)OCO3)CN1CC(=O)N(CCCC)CCCC
Endothelin-1 receptor [1]
  IC50: 0.78 nM

## Cc1cc2c(cc1CC(=O)c1ccsc1S(=O)(=O)Nc1onc(C)c1Cl)OCO2
[5]
  bioavailability: 60%
[7]
  half-life: 6.7 h
[9]
  Ki: > 4300 nM
Endothelin-1 receptor [10]
  Ki: 0.43 nM

## CCCCN(CCCC)C(=O)CN1C[C@H](c2ccc3c(c2)OCO3)[C@@H](C(=O)O)[C@@H]1CC/C=C(/C)CC
Endothelin-1 receptor [1]
  IC50: 0.86 nM

## CCCCN(CCCC)C(=O)CN1C[C@H](c2ccc3c(c2)OCO3)[C@@H](C(=O)O)[C@@H]1CCC1SCCS1
Endothelin-1 receptor [1]
  IC50: 4.5 nM

## CCCOc1ccc2c(c1)[C@@H](c1ccc(OC)cc1OCCO)[C@H](C(=O)O)[C@H]2c1ccc2c(c1)OCO2
[5]
  bioavailability: 66%
[7]
  half-life: 3.3 h

## CCCCN(CCCC)C(=O)CN1C[C@H](c2ccc3c(c2)OCO3)[C@@H](C(=O)O)[C@@H]1CC(C)(C)CCC
[4]
  AUC: 7060 ng·h/mL
[5]
  bioavailability: 76.8%
[6]
  Cmax: 1480 ng/mL
[7]
  half-life: 2.45 h
[8]
  half-life: 3.85 h
[2]
  IC50: 2800 nM
Endothelin-1 receptor [1]
  IC50: 1.3 nM
Endothelin-1 receptor [3]
  IC50: 0.29 nM

## CCCCN(CCCC)C(=O)CN1C[C@H](c2cc(OC)c3c(c2)OCO3)[C@@H](C(=O)O)[C@@H]1CC(C)(C)CCC [ABT-546]
[4]
  AUC: 3270 ng·h/mL
[5]
  bioavailability: 47.7%
[6]
  Cmax: 1690 ng/mL
[7]
  half-life: 1.6 h
[8]
  half-life: 2.5 h
Endothelin-1 receptor [1]
  IC50: 0.56 nM

## Cc1noc(NS(=O)(=O)c2cccc3c(N(C)C)cccc23)c1C [BMS-182874]
[9]
  Ki: > 50000 nM

## COc1ccccc1Oc1c(NS(=O)(=O)c2ccc(C)cn2)nc(-c2ccnc(-c3nnn[nH]3)c2)nc1OCCO [CLAZOSENTAN]
[7]
  half-life: 0.8 h
[9]
  Ki: 175 nM
Endothelin-1 receptor [10]
  Ki: 0.13 nM

## COc1ccc(C(=O)/C(Cc2cc(OC)c(OC)c(OC)c2)=C(\C(=O)[O-])c2ccc3c(c2)OCO3)cc1.[Na+] [PD-156707 SODIUM]
[5]
  bioavailability: 41%
[7]
  half-life: 1 h
[9]
  Ki: 139 nM
